Reference: PubChem BioAssay AID493097 (Broad Institute, 2011)
Calls of active or inactive are those of the source.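 How the source made its calls: active means falling signal with a fitted half-maximal concentration at most ten times the top valid dose; inconclusive means flat fit with 30 to 70 percent inhibition, or a poor fit; inactive means the rest.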

Tested on: not listed separately
Test: inhibition of V. harveyi QS light output, dose response, counter-screen for LuxS inhibitor project, strain BB721, dry powder, set 4 (AID 493097)
Conditions: Vibrio harveyi BB721 constitutive QS, luminescence, 9 h; at 16 µM (top of the series)
Method in brief: (§1)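 Test system: Vibrio harveyi strain BB721 with constitutively active quorum sensing. Buffer or medium: AB medium. Timing: 9 h exposure, 30 °C.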

SMILES	activity change, negative = inhibition
Cc1ccccc1NS(=O)(=O)c1cn(C)cn1	5.69% (inactive)
CN(C)C(=O)c1ccccc1NS(=O)(=O)c1cn(C)cn1	8.65% (inactive)
CC(=O)Nc1ccccc1NS(=O)(=O)c1cn(C)cn1	6.64% (inactive)
COc1ccccc1NS(=O)(=O)c1cn(C)cn1	-0.736% (inactive)
CCc1ccc(-c2ccc(C(=O)O)n2C)cc1	-7.36% (inactive)
Cn1cnc(S(=O)(=O)Nc2ccccc2F)c1	6.38% (inactive)
Cn1cnc(S(=O)(=O)Nc2ccccc2Cl)c1	12.3% (inactive)

Tested on: Vibrio harveyi BB721 constitutive QS, luminescence, 9 h
Test: as above
Conditions: not given
Method in brief: as §1

SMILES	AC50 [µM]
C=Cn1c(C(=O)O)ccc1-c1ccc(CC)cc1	13.1
O=S(=O)(Nc1ccccn1)c1ccc(Oc2ccccc2)cc1	15.5
O=S(=O)(Nc1cccnc1)c1ccc(Oc2ccccc2)cc1	0.775
O=C1C=C/C(=C/Br)O1	3.92
Cn1cnc(S(=O)(=O)Nc2ccc(OC(F)(F)F)cc2)c1	14.1
